Data: ChEMBL document CHEMBL4118042, “Cucurbitane Glucosides from the Crude Extract of Siraitia grosvenorii with Moderate Effects on PGC-1α Promoter Activity” (J Nat Prod, 2017)

Key:
Assay type in all cases: cell-based
[1] = biological target: T1, Peroxisome proliferator-activated receptor gamma coactivator 1-alpha (Homo sapiens) (UniProt Q9UBK2); assay: Activation of PGC1alpha transcriptional activity (unknown origin) expressed in HEK293 cells at 5 uM after overnight incubation by luciferase reporter gene assay relative to control
T1 sequence (whole entry): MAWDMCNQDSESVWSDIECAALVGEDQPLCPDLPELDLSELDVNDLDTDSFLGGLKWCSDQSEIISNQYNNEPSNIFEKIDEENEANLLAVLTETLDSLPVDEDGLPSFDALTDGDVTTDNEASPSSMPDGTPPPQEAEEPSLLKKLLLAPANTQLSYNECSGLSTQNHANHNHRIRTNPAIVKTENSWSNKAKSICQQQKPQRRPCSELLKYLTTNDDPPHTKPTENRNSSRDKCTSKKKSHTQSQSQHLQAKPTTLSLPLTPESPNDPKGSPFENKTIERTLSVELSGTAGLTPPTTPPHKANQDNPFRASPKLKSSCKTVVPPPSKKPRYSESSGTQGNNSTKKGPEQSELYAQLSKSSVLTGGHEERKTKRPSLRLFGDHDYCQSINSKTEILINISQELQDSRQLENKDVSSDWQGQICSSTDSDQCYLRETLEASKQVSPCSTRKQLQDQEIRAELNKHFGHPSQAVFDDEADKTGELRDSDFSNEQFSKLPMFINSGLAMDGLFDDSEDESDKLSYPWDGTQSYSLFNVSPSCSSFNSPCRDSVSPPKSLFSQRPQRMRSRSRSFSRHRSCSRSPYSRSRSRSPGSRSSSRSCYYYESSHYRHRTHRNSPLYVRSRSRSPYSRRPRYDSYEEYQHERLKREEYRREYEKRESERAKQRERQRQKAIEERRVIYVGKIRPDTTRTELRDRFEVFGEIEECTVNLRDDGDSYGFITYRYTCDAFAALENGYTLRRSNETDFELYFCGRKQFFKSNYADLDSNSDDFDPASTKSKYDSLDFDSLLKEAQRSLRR
How it was run: (§1)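 HEK293 cells stably carrying a luciferase reporter driven by the PGC-1α promoter, grown in high-glucose DMEM with 10% FBS, penicillin and streptomycin at 37 °C in 5% CO2. About 2800 cells per well; after 24 h, compound added at final 10 or 20 μM, or forskolin 5 μM or dexamethasone 100 nM, with equal DMSO as blank. Incubated overnight, then luciferase substrate added and luminescence read. Values normalized to DMSO (100%), mean ± SEM, Student's t test.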

[2] = biological target: T1, Peroxisome proliferator-activated receptor gamma coactivator 1-alpha (Homo sapiens); assay: Activation of PGC1alpha transcriptional activity (unknown origin) expressed in HEK293 cells at 5 uM after 24 hrs by luciferase reporter gene assay relative to control
[3] = biological target: T1, Peroxisome proliferator-activated receptor gamma coactivator 1-alpha (Homo sapiens); assay: Activation of PGC1alpha transcriptional activity (unknown origin) expressed in HEK293 cells at 100 nM after 24 hrs by luciferase reporter gene assay relative to control; how it was run: as §1
[4] = biological target: T1, Peroxisome proliferator-activated receptor gamma coactivator 1-alpha (Homo sapiens); assay: Activation of PGC1alpha transcriptional activity (unknown origin) expressed in HEK293 cells at 100 nM after overnight incubation by luciferase reporter gene assay relative to control; how it was run: as §1
[5] = biological target: T1, Peroxisome proliferator-activated receptor gamma coactivator 1-alpha (Homo sapiens); assay: Activation of PGC1alpha transcriptional activity (unknown origin) expressed in HEK293 cells at 20 uM after overnight incubation by luciferase reporter gene assay relative to control; how it was run: as §1
[6] = biological target: T1, Peroxisome proliferator-activated receptor gamma coactivator 1-alpha (Homo sapiens); assay: Activation of PGC1alpha transcriptional activity (unknown origin) expressed in HEK293 cells at 10 uM after overnight incubation by luciferase reporter gene assay relative to control; how it was run: as §1

Activity [5]	Activity [6]	SMILES	also measured
		C=C[C@@]1(C)CC(=O)[C@]2(O)[C@@]3(C)[C@@H](O)CCC(C)(C)[C@@H]3[C@H](O)[C@H](OC(C)=O)[C@@]2(C)O1	Activity [1]: 145%; fold change (FC) [2]: 1.4
		C[C@@H]1C[C@H]2[C@@H]3CCC4=CC(=O)C=C[C@]4(C)[C@@]3(F)[C@@H](O)C[C@]2(C)[C@@]1(O)C(=O)CO	fold change (FC) [3]: 1.7; Activity [4]: 172%
126%	105%	C[C@H](CC[C@@H](O[C@@H]1O[C@H](CO)[C@@H](O)[C@H](O)[C@H]1O[C@@H]1O[C@H](CO)[C@@H](O)[C@H](O)[C@H]1O)C(C)(C)O)[C@H]1CC[C@@]2(C)[C@@H]3C(=O)C=C4[C@@H](CC[C@H](O[C@@H]5O[C@H](CO[C@@H]6O[C@H](CO)[C@@H](O)[C@H](O)[C@H]6O)[C@@H](O)[C@H](O)[C@H]5O)C4(C)C)[C@]3(C)[C@H](O)C[C@]12C	
132%	129%	C[C@H](CC[C@@H](O[C@@H]1O[C@H](CO)[C@@H](O)[C@H](O)[C@H]1O[C@@H]1O[C@H](CO)[C@@H](O)[C@H](O)[C@H]1O)C(C)(C)O)[C@H]1CC[C@@]2(C)[C@@H]3CC=C4[C@@H](CC[C@H](O[C@@H]5O[C@H](CO[C@@H]6O[C@H](CO)[C@@H](O)[C@H](O)[C@H]6O)[C@@H](O)[C@H](O)[C@H]5O)C4(C)C)[C@]3(C)C(=O)C[C@]12C	
122%	97.8%	C[C@H](CC[C@@H](O[C@@H]1O[C@H](CO)[C@@H](O)[C@H](O)[C@H]1O[C@@H]1O[C@H](CO)[C@@H](O)[C@H](O)[C@H]1O)C(C)(C)O)[C@H]1CC[C@@]2(C)[C@@H]3C(=O)C=C4[C@@H](CC[C@H](O[C@@H]5O[C@H](CO)[C@@H](O)[C@H](O)[C@H]5O)C4(C)C)[C@]3(C)[C@H](O)C[C@]12C	
123%	107%	C[C@H](CC[C@@H](O[C@@H]1O[C@H](CO)[C@@H](O)[C@H](O)[C@H]1O[C@@H]1O[C@H](CO)[C@@H](O)[C@H](O)[C@H]1O)C(C)(C)O)[C@H]1CC[C@@]2(C)[C@@H]3CC=C4[C@@H](CC[C@H](O[C@@H]5O[C@H](CO)[C@@H](O)[C@H](O)[C@H]5O)C4(C)C)[C@]3(C)C(=O)C[C@]12C	
